# Reference: ChEMBL document CHEMBL1125060, “Synthesis and biological evaluation of carbocyclic analogues of lyxofuranosides of 2-amino-6-substituted-purines and 2-amino-6-substituted-8-azapurines” (1990)
# Assays:
# MDCK [1] = experiment: In vitro antiviral activity against influenza virus (type A0/PR/8/34) in Madin-Darby canine kidney (MDCK) host cell cultures; assay type: functional, Canis lupus familiaris
# P388 [2] = experiment: In vitro inhibition against P-388 mouse leukemia cells using growth inhibition assay at the concentration of 100 ug/mL; assay type: functional
# Summary of the method: (§1)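 P-388 mouse leukemia cells in culture, by the National Cancer Institute protocol. Tested at 6.25-100 μg/mL and reported as percent growth inhibition. Carbocyclic adenosine is the positive control.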
# P388 [3] = experiment: In vitro inhibition against P-388 mouse leukemia cells using growth inhibition assay at the concentration of 12.5 ug/mL; assay type: functional; summary of the method: as §1
# P388 [4] = experiment: In vitro inhibition against P-388 mouse leukemia cells using growth inhibition assay at the concentration of 25 ug/mL; assay type: functional; summary of the method: as §1
# P388 [5] = experiment: In vitro inhibition against P-388 mouse leukemia cells using growth inhibition assay at the concentration of 50 ug/mL; assay type: functional; summary of the method: as §1
# P388 [6] = experiment: In vitro inhibition against P-388 mouse leukemia cells using growth inhibition assay at the concentration of 6.25 ug/mL; assay type: functional; summary of the method: as §1
# Vero [7] = experiment: (§2) In vitro antiviral activity against herpes simplex virus type 1 (E-377 strain) in Vero host cell cultures; assay type: functional, Chlorocebus sabaeus
# Summary of the method: (§3)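 CPE inhibition assay with HSV-1 strain E-377 replicating in Vero cells. ID50 is the minimum concentration (μg/mL) inhibiting CPE by 50%, from regression with semilog curve fitting. MTC is the minimum concentration (μg/mL) giving any cytotoxicity. TI is MTC divided by ID50.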
# Vero [8] = experiment: Minimum concentration (ug/mL) for in vitro antiviral activity against herpes simplex virus type 1 (E-377 strain) in Vero host cell cultures; assay type: functional, Chlorocebus sabaeus; summary of the method: as §3
# MRC5 [9] = experiment: Effect of compound treatment on yields of human cytomegalovirus (HCMV) in MRC5 (human diploid embryonic lung cells) monolayer cultures at the concentration of 32 uM; assay type: functional
# Summary of the method: (§4)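 Virus yield reduction assay with HCMV strain Ad169, passaged, titrated and assayed in MRC5 human diploid embryonic lung cells. Virus yields are read as PFU. Includes a virus control and a DHPG positive control.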
# Vero [10] = experiment: In vitro antiviral activity against herpes simplex virus type 1 (E-377 strain) in Vero host cell cultures (MTC/ID50); assay type: functional, Chlorocebus sabaeus; summary of the method: as §3
# Vero [11] = experiment: In vitro minimum drug concentration that inhibited herpes simplex virus type 1 (E-377 strain)-induced cytopathogenic effects by 50% in vero cell cultures; assay type: functional; conditions: Chlorocebus sabaeus, read-out: ID50 (the source's name); summary of the method: as §3
# MRC5 [12] = experiment: Cytotoxicity against MRC5 (human diploid embryonic lung cells) cell monolayer cultures at the concentration of 320 uM; Slightly toxic; assay type: functional, cell-based
# MRC5 [13] = experiment: Cytotoxicity against MRC5 (human diploid embryonic lung cells)cell monolayer cultures at the concentration of 1000 uM; Slightly toxic; assay type: functional, cell-based
# MRC5 [14] = experiment: Cytotoxicity against MRC5 (human diploid embryonic lung cells)cell monolayer cultures at the concentration of 100 uM; assay type: functional
# MRC5 [15] = experiment: Cytotoxicity against MRC5 (human diploid embryonic lung cells)cell monolayer cultures at the concentration of 32 uM; assay type: functional
# MRC5 [16] = experiment: Effect of compound on yields of human cytomegalovirus (HCMV) in MRC5 (human diploid embryonic lung cells)cell monolayer cultures at the concentration of 100 uM; assay type: functional; summary of the method: as §4
# MRC5 [17] = experiment: Effect of compound on yields of human cytomegalovirus (HCMV) in MRC5 (human diploid embryonic lung cells)cell monolayer cultures at the concentration of 3.2 uM; assay type: functional; summary of the method: as §4
# MRC5 [18] = experiment: Effect of compound on yields of human cytomegalovirus (HCMV) in MRC5 (human diploid embryonic lung cells)cell monolayer cultures at the concentration of 320 uM; assay type: functional; summary of the method: as §4
# MRC5 [19] = experiment: Effect of compound on yields of human cytomegalovirus (HCMV) in MRC5 (human diploid embryonic lung cells)cell monolayer cultures at the concentration of 32 uM; assay type: functional; summary of the method: as §4
# MRC5 [20] = experiment: Effect of compound treatment on yields of human cytomegalovirus (HCMV) in MRC5 (human diploid embryonic lung cells)cell monolayer cultures at the concentration of 1000 uM; assay type: functional; summary of the method: as §4
# MRC5 [21] = experiment: Cytotoxicity against MRC5 (human diploid embryonic lung cells)cell monolayer cultures by using MTT [3-(4,5-Dimethylthiazol-2-yl)-2,5-diphenyltetrazolium bromide]assay at the concentration of 32 uM; assay type: functional
# Summary of the method: (§5)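 MRC5 human diploid embryonic lung cell monolayers. Cytotoxicity is quantified by host-cell mitochondrial reduction of MTT to MTT formazan. It was run alongside the HCMV yield reduction assay.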
# MRC5 [22] = experiment: Cytotoxicity against MRC5 (human diploid embryonic lung cells)cell monolayer cultures by using MTT [3-(4,5-Dimethylthiazol-2-yl)-2,5-diphenyltetrazolium bromide]assay at the concentration of 100 uM; assay type: functional; summary of the method: as §5
# MRC5 [23] = experiment: Cytotoxicity against MRC5 (human diploid embryonic lung cells) cell monolayer cultures by using MTT [3-(4,5-Dimethylthiazol-2-yl)-2,5-diphenyltetrazolium bromide]assay at the concentration of 1000 uM; assay type: functional; summary of the method: as §5
# MRC5 [24] = experiment: Cytotoxicity against MRC5 (human diploid embryonic lung cells) cell monolayer cultures by using MTT [3-(4,5-Dimethylthiazol-2-yl)-2,5-diphenyltetrazolium bromide]assay at the concentration of 320 uM; assay type: functional; summary of the method: as §5
# MRC5 [25] = experiment: Effect of compound on yields of human cytomegalovirus (HCMV) in MRC5 (human diploid embryonic lung cells)cell monolayer cultures at the concentration of 0 uM; assay type: functional; summary of the method: as §4
# Vero [26] = experiment: as §2; assay type: functional; conditions: Chlorocebus sabaeus, read-out: ID50 (the source's name); summary of the method: as §3
# Vero [27] = experiment: as §2; assay type: functional, Chlorocebus sabaeus; remark: listed apart in the source
# Summary of the method: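 CPE-inhibition assay: HSV-1 strain E-377 replicating in African green monkey kidney (Vero) cells. ID50 is the minimum drug concentration (μg/mL) giving 50% CPE inhibition, taken from semilog regression curve fitting. Cytotoxicity was scored as the minimum concentration (μg/mL) showing any toxicity (MTC). TI = MTC/ID50.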
# MRC5 [28] = experiment: Effect of compound on yields of human cytomegalovirus (HCMV) in MRC5 (human diploid embryonic lung cells)cell monolayer cultures at the concentration of 10 uM; assay type: functional; summary of the method: as §4
# MDCK [29] = experiment: Minimum concentration (ug/mL) for in vitro antiviral activity against influenza virus (type A0/PR/8/34) in Madin-Darby canine kidney (MDCK) host cell cultures; assay type: functional, Canis lupus familiaris
# Summary of the method: (§6)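 MDCK host cell cultures infected with influenza A0/PR/8/34, scored for inhibition of virus-induced cytopathogenic effect (CPE). ID50 is the minimum drug concentration (μg/mL) that cut CPE by 50%, from semilog regression curve fitting. MTC is the minimum concentration (μg/mL) at which any cytotoxicity was seen. Therapeutic index is MTC divided by ID50.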
# Vero [30] = experiment: In vitro minimum drug concentration that inhibited herpes simplex virus type 1 (E-377 strain) virus-induced cytopathogenic effects by 50% in vero cells; assay type: functional; conditions: Chlorocebus sabaeus, read-out: ID50 (the source's name); summary of the method: as §3
# MDCK [31] = experiment: In vitro minimum drug concentration that inhibited the influenza virus-induced cytopathogenic effects by 50% in Madin-Darby canine kidney (MDCK) host cell cultures; assay type: functional; conditions: Canis lupus familiaris, read-out: ID50 (the source's name); summary of the method: as §6
# MDCK [32] = experiment: In vitro antiviral activity against influenza virus (type A0/PR/8/34) in Madin-Darby canine kidney (MDCK) host cell cultures (MTC/ID50); assay type: functional, Canis lupus familiaris; summary of the method: as §6
structure (smiles),measurement,setting,value
Nc1nc(N)c2nnn(C3CC(CO)C(O)C3O)c2n1 (centres undefined),Virus rating,MDCK [1],0
same,inhibition at 100 µg/mL,P388 [2],58.4%
same,inhibition at 12.5 µg/mL,P388 [3],0%
same,inhibition at 25 µg/mL,P388 [4],12.2%
same,inhibition at 50 µg/mL,P388 [5],31.5%
same,inhibition at 6.25 µg/mL,P388 [6],0%
same,Virus rating,Vero [7],0
same,MTC,Vero [8],>294.8 µg/mL
Nc1nc(Cl)c2ncn(C3CC(CO)C(O)C3O)c2n1 (centres undefined),Virus rating,MDCK [1],0
same,inhibition at 100 µg/mL,P388 [2],2.8%
same,inhibition at 12.5 µg/mL,P388 [3],0%
same,inhibition at 25 µg/mL,P388 [4],0%
same,inhibition at 50 µg/mL,P388 [5],0%
same,inhibition at 6.25 µg/mL,P388 [6],0%
same,Virus rating,Vero [7],0
same,MTC,Vero [8],299.7 µg/mL
Nc1nc2c(ncn2COC(CO)CO)c(=O)[nH]1 [GANCICLOVIR],HCMV yield,MRC5 [9],2.4 log10 pfu/mL
same,HCMV yield reduction,MRC5 [9],3 log10 pfu/mL
Nc1nc(N)c2ncn(C3CC(CO)C(O)C3O)c2n1 (centres undefined),Virus rating,MDCK [1],0
same,inhibition at 100 µg/mL,P388 [2],42.3%
same,inhibition at 12.5 µg/mL,P388 [3],0%
same,inhibition at 25 µg/mL,P388 [4],0%
same,inhibition at 50 µg/mL,P388 [5],11.3%
same,inhibition at 6.25 µg/mL,P388 [6],0%
same,Therapeutic index,Vero [10],1.4
same,Virus rating,Vero [7],0.6 VR
same,MTC,Vero [8],280.3 µg/mL
same,IC50,Vero [11],195 µg/mL
Nc1nc(O)c2ncn(C3CC(CO)C(O)C3O)c2n1 (centres undefined),Virus rating,MDCK [1],0
same,Gross morphology,MRC5 [12],Toxic
same,Gross morphology,MRC5 [13],Toxic
same,Gross morphology,MRC5 [14],0
same,Gross morphology,MRC5 [15],0
same,HCMV yield,MRC5 [16],3.7 log10 pfu/mL
same,HCMV yield reduction,MRC5 [16],1.7 log10 pfu/mL
same,HCMV yield,MRC5 [17],4.9 log10 pfu/mL
same,HCMV yield reduction,MRC5 [17],0.5 log10 pfu/mL
same,HCMV yield,MRC5 [18],2.5 log10 pfu/mL
same,HCMV yield reduction,MRC5 [18],2.9 log10 pfu/mL
same,HCMV yield,MRC5 [19],4.2 log10 pfu/mL
same,HCMV yield reduction,MRC5 [19],1.2 log10 pfu/mL
same,HCMV yield,MRC5 [20],< 0.6 log10 pfu/mL
same,HCMV yield reduction,MRC5 [20],> 4.8 log10 pfu/mL
same,Control,MRC5 [21],103%
same,Control,MRC5 [22],97%
same,Control,MRC5 [23],88%
same,Control,MRC5 [24],93%
same,HCMV yield,MRC5 [25],5.4 log10 pfu/mL
same,inhibition at 100 µg/mL,P388 [2],71.6%
same,inhibition at 12.5 µg/mL,P388 [3],9.1%
same,inhibition at 25 µg/mL,P388 [4],42.1%
same,inhibition at 50 µg/mL,P388 [5],58.4%
same,inhibition at 6.25 µg/mL,P388 [6],0%
same,Virus rating,Vero [7],2.1
same,IC50,Vero [26],83.4 µg/mL
same,MTC,Vero [8],>299.3 µg/mL
same,TI,Vero [27],>3.6
same,HCMV yield,MRC5 [28],4.8 log10 pfu/mL
same,HCMV yield reduction,MRC5 [28],0.6 log10 pfu/mL
Nc1ncnc2c1ncn2[C@@H]1C[C@H](CO)[C@@H](O)[C@H]1O [ARISTEROMYCIN],inhibition at 100 µg/mL,P388 [2],100%
same,inhibition at 12.5 µg/mL,P388 [3],100%
same,inhibition at 25 µg/mL,P388 [4],100%
same,inhibition at 50 µg/mL,P388 [5],100%
same,inhibition at 6.25 µg/mL,P388 [6],100%
Nc1nc(Cl)c2nnn(C3CC(CO)C(O)C3O)c2n1 (centres undefined),MTC,MDCK [29],>256.3 µg/mL
same,Virus rating,MDCK [1],0.3
same,inhibition at 100 µg/mL,P388 [2],99.1%
same,inhibition at 12.5 µg/mL,P388 [3],0%
same,inhibition at 25 µg/mL,P388 [4],14.2%
same,inhibition at 50 µg/mL,P388 [5],40.1%
same,inhibition at 6.25 µg/mL,P388 [6],0%
same,Virus rating,Vero [7],0
same,MTC,Vero [8],300.7 µg/mL
Nc1nc2c(ncn2COCCO)c(=O)[nH]1 [ACYCLOVIR],Therapeutic index,Vero [10],>240.3
same,Virus rating,Vero [7],6.2
same,IC50,Vero [30],0.9 µg/mL
same,MTC,Vero [8],>255.2 µg/mL
Nc1ncnc2c1ncn2[C@@H]1O[C@H](CO)[C@@H](O)[C@@H]1O [VIDARABINE],Therapeutic index,Vero [10],5.6
same,Virus rating,Vero [7],2.4
same,IC50,Vero [26],4.8 µg/mL
same,MTC,Vero [8],26.8 µg/mL
Nc1nc(O)c2nnn(C3CC(CO)C(O)C3O)c2n1 (centres undefined),MTC,MDCK [29],95 µg/mL
same,Virus rating,MDCK [1],0.2
same,inhibition at 100 µg/mL,P388 [2],63.9%
same,inhibition at 12.5 µg/mL,P388 [3],0%
same,inhibition at 25 µg/mL,P388 [4],5%
same,inhibition at 50 µg/mL,P388 [5],27.4%
same,inhibition at 6.25 µg/mL,P388 [6],0%
same,Virus rating,Vero [7],0
same,MTC,Vero [8],300.3 µg/mL
NC(=O)c1ncn([C@@H]2O[C@H](CO)[C@@H](O)[C@H]2O)n1 [RIBAVIRIN],IC50,MDCK [31],3.1 µg/mL
same,MTC,MDCK [29],32 µg/mL
same,Therapeutic index,MDCK [32],10.3
same,Virus rating,MDCK [1],3.4
